Experimental data as given in ChEMBL document CHEMBL1287755, “Design, synthesis and inhibition activity of novel cyclic peptides against protein tyrosine phosphatase A from Mycobacterium tuberculosis” (Bioorg Med Chem, 2010).

Assays:
[1] = target: T1, Low molecular weight protein-tyrosine phosphatase A (Mycobacterium tuberculosis, UniProt P9WIA1); assay: Inhibition of Mycobacterium tuberculosis recombinant protein tyrosine phosphatase A by Lineweaver-Burke plot analysis
T1 sequence (P9WIA1 whole entry): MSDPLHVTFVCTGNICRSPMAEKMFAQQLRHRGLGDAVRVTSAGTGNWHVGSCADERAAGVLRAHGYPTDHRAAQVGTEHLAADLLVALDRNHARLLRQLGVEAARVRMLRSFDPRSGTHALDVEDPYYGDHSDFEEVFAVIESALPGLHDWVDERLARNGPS
Summary of the method: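 Recombinant wild-type MPtpA (purified, purity by SDS-PAGE, concentration from A280) held at 1 µM. Phosphatase activity measured at 25 °C in 0.1 M Tris, 0.15 M NaCl, 1 mM EDTA, pH 7.5, with pNPP substrate. p-Nitrophenol release read at 405 nm. Inhibitors added from methanol, final methanol ≤3% v/v. Inhibitor typically 10–50 µM, substrate 100–300 µM. Triplicate assays. Mode of inhibition from double-reciprocal plots. Ki taken from a plot of Km/Vmax versus [I].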

[2] = target: T2, Low molecular weight protein-tyrosine phosphatase A (Mycobacterium tuberculosis) (UniProt P9WIA1); assay: Binding affinity to Mycobacterium tuberculosis recombinant protein tyrosine phosphatase A by circular dichroism spectral analysis
T2 sequence (whole entry): T1 sequence (P9WIA1 whole entry)
Summary of the method: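 Far-UV CD of recombinant MPtpA at 25 °C in Tris buffer, 10 mm quartz cell. Spectra taken over 195–240 nm at 50 nm/min with 4 s response. Buffer blank containing the ligand subtracted. Protein:peptide ratio titrated from 2:1 up to 1:6. Changes followed at the α-helix minima, 208 and 222 nm, and a binding constant was derived from the titration.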

[3] = target: T2, Low molecular weight protein-tyrosine phosphatase A (Mycobacterium tuberculosis); assay: Binding affinity to Mycobacterium tuberculosis recombinant protein tyrosine phosphatase A by fluorescence quenching assay
Summary of the method: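 Intrinsic tryptophan fluorescence of MPtpA, held at 2 µM, recorded at 20 °C in a 10 mm quartz cuvette. Emission maximum at 340 nm followed during titration with the peptide, up to a 1:10 protein:peptide ratio. Data fitted to Stern–Volmer (F0/F = 1 + Ksv[Q]) and Scatchard plots to give quenching and binding constants.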

SMILES: C[C@@H]1NC(=O)[C@H](C)NC(=O)[C@H](C)NC(=O)[C@@H]([C@@H](Nc2ccccc2)c2ccccc2)CNC1=O
- Ki [1]: 199 µM
- Kb [2]: 3.3 ×10⁴ /M
- Kb [3]: 3.27 ×10⁴ /M

SMILES: O=C1CNC(=O)CNC(=O)[C@@H]([C@@H](Nc2ccccc2)c2ccco2)CN1
- Ki [1]: 215 µM
- Kb [2]: 2.95 ×10⁴ /M
- Kb [3]: 2.99 ×10⁴ /M

SMILES: O=C1CNC(=O)CNC(=O)[C@@H]([C@@H](Nc2ccccc2)c2ccccc2)CN1
- Ki [1]: 85.5 µM
- Kb [2]: 4.7 ×10⁴ /M
- Kb [3]: 4.87 ×10⁴ /M

SMILES: O=C1CNC(=O)[C@@H]([C@@H](Nc2ccccc2)c2ccccc2)CN1
- Ki [1]: 140 µM
- Kb [2]: 3.6 ×10⁴ /M
- Kb [3]: 3.41 ×10⁴ /M

SMILES: O=C1CC[C@H](C(=O)O)NC(=O)[C@@H]([C@@H](Nc2ccccc2)c2ccccc2)CN1
- Ki [1]: 36.3 µM
- Kb [2]: 8.5 ×10⁴ /M
- Kb [3]: 8.89 ×10⁴ /M

SMILES: C[C@@H]1NC(=O)[C@H](C)NC(=O)[C@@H]([C@@H](Nc2ccccc2)c2ccccc2)CNC1=O
- Ki [1]: 220 µM
- Kb [2]: 1.1 ×10⁴ /M
- Kb [3]: 1 ×10⁴ /M

SMILES: O=C1CNC(=O)[C@H](Cc2ccc(O)cc2)NC(=O)[C@@H]([C@@H](Nc2ccccc2)c2ccccc2)CN1
- Ki [1]: 8 µM
- Kb [2]: 1.2 ×10⁵ /M
- Kb [3]: 1.5 ×10⁵ /M
